Assay results as given in publication PMC2740399 (American Journal of Physiology - Cell Physiology, 2009).

Tests used:
HA-tagged h.XGnRHR [1] = experiment: Trafficking, anti-HA loading with agonist present; assay type: cell-based, human/Xenopus laevis; conditions: HeLa; 10^−7 M GnRH with anti-HA, 0–60 min, 37°C
HA-tagged mGnRHR [2] = target: T1, HA-tagged mGnRHR (Mus musculus, UniProt Q01776); experiment: Cell surface expression of HA-mGnRHR; assay type: cell-based; conditions: HeLa, 10^−7 M GnRH, 37°C
T1 sequence (Q01776 1-327): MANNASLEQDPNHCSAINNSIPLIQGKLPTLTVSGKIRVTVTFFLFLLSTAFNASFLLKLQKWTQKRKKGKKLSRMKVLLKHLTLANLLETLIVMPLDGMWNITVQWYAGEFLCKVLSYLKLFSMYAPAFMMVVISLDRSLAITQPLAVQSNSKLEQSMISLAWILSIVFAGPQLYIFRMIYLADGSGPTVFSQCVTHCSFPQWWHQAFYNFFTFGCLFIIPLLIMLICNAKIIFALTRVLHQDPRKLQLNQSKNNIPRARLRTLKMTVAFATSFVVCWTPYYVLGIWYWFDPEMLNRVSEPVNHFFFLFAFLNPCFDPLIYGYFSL

HA-tagged mGnRHR [3] = target: T1, HA-tagged mGnRHR; experiment: Internalization of anti-HA preloaded receptor; assay type: cell-based; conditions: HeLa, 60 min, 37°C; for block of GnRH-stimulated internalization: antagonist 10^−7 M with GnRH 10^−9 M
HA-A261K-h.XGnRHR = experiment: Trafficking, anti-HA loading with agonist present; assay type: cell-based, human/Xenopus laevis; conditions: HeLa; 10^−7 M GnRH with anti-HA, 0–60 min, 37°C
HA-A261K h.XGnRHR = experiment: Internalization of anti-HA preloaded receptor; assay type: cell-based, human/Xenopus laevis; conditions: HeLa, 60 min, 37°C
Outline: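 HeLa cells transduced day after plating with adenovirus (1–3 pfu/nl, 6 h) carrying exofacially HA-tagged, G protein-uncoupled receptor; assayed next day. Surface receptors prelabelled 60 min with mouse anti-HA (1:200) in DMEM/2% BSA at ~21°C, washed, then treated at 37°C. Cells were fixed, permeabilized, given Alexa 488 secondary plus DAPI, and stained inclusions quantified by automated ×10 imaging. Data are 3–4 wells.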

HA-tagged h.XGnRHR [4] = experiment: Internalization of anti-HA preloaded receptor; assay type: cell-based, human/Xenopus laevis; conditions: HeLa, 60 min, 37°C; for block of GnRH-stimulated internalization: antagonist 10^−7 M with GnRH 10^−9 M
HA-tagged XGnRHR [5] = experiment: Cell surface expression of HA-XGnRHR; assay type: cell-based, Xenopus laevis; conditions: HeLa
HA-tagged XGnRHR [6] = experiment: Trafficking, anti-HA loading with agonist present; assay type: cell-based, Xenopus laevis; conditions: HeLa; 10^−7 M GnRH II with anti-HA, 0–60 min, 37°C
HA-tagged hGnRHR [7] = target: T2, HA-tagged hGnRHR (Homo sapiens, UniProt P30968); experiment: Cell surface expression / PCSE of HA-hGnRHR after 18 h ligand exposure; assay type: cell-based; conditions: HeLa
T2 sequence (P30968 1-328): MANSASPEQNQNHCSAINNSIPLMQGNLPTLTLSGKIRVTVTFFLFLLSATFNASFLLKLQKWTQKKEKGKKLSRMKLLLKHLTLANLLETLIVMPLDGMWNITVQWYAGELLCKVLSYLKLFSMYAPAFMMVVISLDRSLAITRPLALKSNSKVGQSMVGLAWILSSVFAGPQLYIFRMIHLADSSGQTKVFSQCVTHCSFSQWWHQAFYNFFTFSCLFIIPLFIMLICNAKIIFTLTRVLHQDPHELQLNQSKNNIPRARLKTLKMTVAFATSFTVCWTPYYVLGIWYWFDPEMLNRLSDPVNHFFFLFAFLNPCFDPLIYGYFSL

[8] = system: GnRHR point mutants that cause hypogonadotropic hypogonadism; conditions: cited from earlier work
wild-type GnRHR = conditions: cited from earlier work
HA-tagged h.XGnRHR [9] = experiment: Whole cell expression of HA-h.XGnRHR; assay type: cell-based, human/Xenopus laevis; conditions: HeLa; 18 h, 10^−7 M; not shown
A261K.hGnRHR = experiment: Cell surface expression of A261K.hGnRHR; assay type: cell-based, human; conditions: HeLa; 18 h, 10^−7 M IN3
[10] = target: T3, HA-tagged h.XGnRHR (hGnRHR with added XGnRHR COOH tail) (Homo sapiens, UniProt P30968); experiment: Cell surface expression / PCSE of HA-h.XGnRHR after 18 h ligand exposure; assay type: cell-based, human/Xenopus laevis; conditions: HeLa
T3 sequence (P30968 1-328): T2 sequence (P30968 1-328)

A261K.h.XGnRHR = experiment: Cell surface expression of A261K.h.XGnRHR; assay type: cell-based, human/Xenopus laevis; conditions: HeLa; 18 h, 10^−7 M IN3
HA-tagged hGnRHR [11] = target: T2, HA-tagged hGnRHR; experiment: Whole cell expression of HA-hGnRHR; assay type: cell-based; conditions: HeLa; 18 h, 10^−7 M; not shown
[12] = 10^−7 M IN3, fluorescence immunohistochemistry, automated imaging

gonadotropin-releasing hormone [GnRH]
inclusion count (effect of agonist) (HA-tagged h.XGnRHR [1]): increased
reduction in cell surface expression, IN3-pretreated cells (HA-tagged mGnRHR [2]; after 18 h 10^−7 M IN3): pronounced reduction
reduction in cell surface expression (HA-tagged mGnRHR [2]; no IN3 pretreatment): reduced expression
internalization (effect of 10^−9 M GnRH) (HA-tagged mGnRHR [3]; 10^−9 M GnRH): increased
receptor distribution (effect of GnRH) (HA-A261K-h.XGnRHR): no measurable effect
internalization (effect of 10^−9 M GnRH) (HA-A261K h.XGnRHR): did not increase internalization
internalization (effect of 10^−9 M GnRH) (HA-tagged h.XGnRHR [4]; 10^−9 M GnRH): increased

(His^5, Trp^7, Tyr^8)GnRH [GnRH II]
time to maximal effect on cell surface expression (HA-tagged XGnRHR [5]; 10^−7 M GnRH II, 37°C): 120 min
time to significant reduction in cell surface expression (HA-tagged XGnRHR [5]; 10^−7 M GnRH II, 37°C): 10 min
reduction in cell surface expression (HA-tagged XGnRHR [5]; 10^−7 M GnRH II, 37°C, data with and without IN3 pretreatment pooled): rapid reduction
inclusion count (effect of agonist) (HA-tagged XGnRHR [6]): increased

cetrorelix
block of GnRH-stimulated internalization (HA-tagged mGnRHR [3]): blocked
internalization (effect of peptide antagonist alone) (HA-tagged mGnRHR [3]; cetrorelix 10^−7 M): not increased by a peptide antagonist
block of GnRH-stimulated internalization (HA-tagged h.XGnRHR [4]): blocked
internalization (effect of peptide antagonist alone) (HA-tagged h.XGnRHR [4]; cetrorelix 10^−7 M): not increased by a peptide antagonist

Cc1cc(C)cc(-c2[nH]c3ccc(C(C)(C)C(=O)N4CC5CCC4CC5)cc3c2[C@H](C)CNCCc2ccncc2)c1 [IN3, (2S)-2-[5-[2-(2-azabicyclo[2.2.2]oct-2-yl)-1,1-dimethy-2-oxoethyl]-2-(3,5-dimethylphenyl)-1H-indol-3-yl]-N-(2-pyridin-4-ylethyl)propan-1-amine]
cell surface expression (effect of ligand) (HA-tagged hGnRHR [7]; [12]): greatly increased
PCSE (proportional cell surface expression) (HA-tagged hGnRHR [7]; 10^−7 M, increased from 1.6% (control), n = 3 experiments): 11%
PCSE increase (HA-tagged hGnRHR [7]; 10^−7 M, vs control, 'almost 7-fold'): ~7 fold
block of GnRH-stimulated internalization (HA-tagged mGnRHR [3]): blocked
rescue of signaling [8]: “rescues” signaling via most of these mutants
signaling via wild-type GnRHR (wild-type GnRHR): increases signaling
whole cell expression (effect of ligand) (HA-tagged h.XGnRHR [9]): no measurable effect
cell surface expression after preincubation (effect of IN3) (HA-tagged XGnRHR [5]; 18 h preincubation, 10^−7 M IN3, not shown): did not alter expression
effect of IN3 on cell surface expression (A261K.hGnRHR): pronounced increase
cell surface expression (effect of ligand) [10, 12]: greatly increased
PCSE (proportional cell surface expression) ([10]; 10^−7 M, increased from 6.3% (control), n = 3 experiments): 17.6%
effect of IN3 on cell surface expression (A261K.h.XGnRHR): pronounced increase
block of GnRH-stimulated internalization (HA-tagged h.XGnRHR [4]): blocked
whole cell expression (effect of ligand) (HA-tagged hGnRHR [11]): no measurable effect
